Experimental data taken from ChEMBL document CHEMBL4145666, “In Search of Selectivity in Inhibition of ADAM10” (ACS Med Chem Lett, 2018).

Tests used:
[1] = molecular target: Macrophage metalloelastase (Homo sapiens, UniProt P39900); experiment: Inhibition of recombinant human MMP12 catalytic domain using Mca-PLGL-DpaAR-NH2 as substrate by fluorescence spectrophotometric method
In short: (§1)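 Enzymes and their substrates were obtained as in earlier work, and inhibition was run by a previously reported protocol. Ki values were measured in triplicate.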

Neutrophil collagenase = Neutrophil collagenase (Homo sapiens, UniProt P22894); experiment: Inhibition of recombinant human MMP8 catalytic domain (Phe99 to Gln269 residues) expressed in Escherichia coli using McaKPLGL-Dpa-AR-NH2 as substrate by fluorescence spectrophotometric method; in short: as §1
[2] = molecular target: T1, Disintegrin and metalloproteinase domain-containing protein 10 (Homo sapiens) (UniProt O14672); experiment: Inhibition of recombinant human C-terminal His10-tagged ADAM10 (Thr214 to Glu672 residues) expressed in baculovirus infected Sf21 cells at 10 uM using McaKPLGL-Dpa-AR-NH2 as substrate by fluorescence spectrophotometric method relative to control
T1 sequence (whole entry): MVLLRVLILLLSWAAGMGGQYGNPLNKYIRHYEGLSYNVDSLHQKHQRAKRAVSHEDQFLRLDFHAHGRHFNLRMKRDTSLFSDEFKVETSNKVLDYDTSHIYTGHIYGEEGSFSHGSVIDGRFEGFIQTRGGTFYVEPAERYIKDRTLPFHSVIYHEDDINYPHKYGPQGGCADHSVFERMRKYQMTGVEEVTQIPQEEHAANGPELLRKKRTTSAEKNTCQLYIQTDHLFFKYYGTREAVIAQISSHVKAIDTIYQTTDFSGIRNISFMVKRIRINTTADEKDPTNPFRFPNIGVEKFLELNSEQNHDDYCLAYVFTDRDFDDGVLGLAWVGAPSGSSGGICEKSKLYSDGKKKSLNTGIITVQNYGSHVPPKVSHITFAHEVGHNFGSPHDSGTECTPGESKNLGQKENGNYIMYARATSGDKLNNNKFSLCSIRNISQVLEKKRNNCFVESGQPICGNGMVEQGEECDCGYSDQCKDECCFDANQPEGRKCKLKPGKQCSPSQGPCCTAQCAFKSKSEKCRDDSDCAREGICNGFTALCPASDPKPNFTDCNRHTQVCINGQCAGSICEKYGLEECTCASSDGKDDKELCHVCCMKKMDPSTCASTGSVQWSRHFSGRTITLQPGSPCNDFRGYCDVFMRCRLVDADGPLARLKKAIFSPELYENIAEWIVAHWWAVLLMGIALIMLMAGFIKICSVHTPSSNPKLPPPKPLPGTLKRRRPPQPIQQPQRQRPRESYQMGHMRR
In short: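 Single inhibitor concentration of 10 μM, reported as percent inhibition. Enzymes and substrates as in earlier work, with inhibition run by a previously reported protocol.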

[3] = molecular target: Disintegrin and metalloproteinase domain-containing protein 17 (Homo sapiens, UniProt P78536); experiment: Inhibition of recombinant human C-terminal His6-tagged ADAM17 (Arg215 to Asn671 residues) expressed in baculovirus infected Sf21 cells using Mca-PLAQAV-Dpa-RSSSR-NH2 as substrate by fluorescence spectrophotometric method; in short: as §1
Chain of Disintegrin and metalloproteinase domain-containing protein 17 (P78536 whole entry, the tested form may be a part): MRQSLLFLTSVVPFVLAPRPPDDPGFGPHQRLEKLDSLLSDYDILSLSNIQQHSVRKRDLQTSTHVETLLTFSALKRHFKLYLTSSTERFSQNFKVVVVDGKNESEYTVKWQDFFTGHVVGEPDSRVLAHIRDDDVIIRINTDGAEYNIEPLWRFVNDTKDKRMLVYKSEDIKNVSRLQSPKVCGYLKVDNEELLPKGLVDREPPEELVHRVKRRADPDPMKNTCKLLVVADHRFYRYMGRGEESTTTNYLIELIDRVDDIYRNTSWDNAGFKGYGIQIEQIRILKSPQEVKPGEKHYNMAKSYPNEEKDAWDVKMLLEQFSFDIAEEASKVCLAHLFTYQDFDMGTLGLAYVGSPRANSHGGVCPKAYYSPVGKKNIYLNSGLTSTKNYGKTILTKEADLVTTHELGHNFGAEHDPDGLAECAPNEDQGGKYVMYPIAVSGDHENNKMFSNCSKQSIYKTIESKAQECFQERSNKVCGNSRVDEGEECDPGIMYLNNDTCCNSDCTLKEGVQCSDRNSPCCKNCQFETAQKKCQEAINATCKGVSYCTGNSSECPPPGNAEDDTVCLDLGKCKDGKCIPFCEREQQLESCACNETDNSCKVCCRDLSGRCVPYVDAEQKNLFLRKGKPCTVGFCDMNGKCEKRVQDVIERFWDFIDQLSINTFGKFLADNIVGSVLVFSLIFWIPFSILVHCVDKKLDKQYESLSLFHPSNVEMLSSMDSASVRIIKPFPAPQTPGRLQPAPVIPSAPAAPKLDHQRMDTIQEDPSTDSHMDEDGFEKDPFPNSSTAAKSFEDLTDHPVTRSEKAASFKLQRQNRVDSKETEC

Chain of Neutrophil collagenase (P22894 whole entry, the tested form may be a part): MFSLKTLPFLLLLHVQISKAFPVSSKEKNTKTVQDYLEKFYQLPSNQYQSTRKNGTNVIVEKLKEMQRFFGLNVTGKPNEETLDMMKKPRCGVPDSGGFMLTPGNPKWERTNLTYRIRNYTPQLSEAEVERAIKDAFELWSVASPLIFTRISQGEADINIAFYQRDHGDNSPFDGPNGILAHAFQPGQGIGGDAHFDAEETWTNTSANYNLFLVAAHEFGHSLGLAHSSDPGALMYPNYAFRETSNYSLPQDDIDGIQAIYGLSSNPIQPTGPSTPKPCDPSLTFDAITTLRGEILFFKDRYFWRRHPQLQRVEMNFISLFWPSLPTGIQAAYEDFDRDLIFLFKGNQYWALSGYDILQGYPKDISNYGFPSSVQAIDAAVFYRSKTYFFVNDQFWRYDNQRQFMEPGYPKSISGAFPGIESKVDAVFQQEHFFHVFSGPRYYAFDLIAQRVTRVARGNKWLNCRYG
Chain of Macrophage metalloelastase (P39900 whole entry, the tested form may be a part): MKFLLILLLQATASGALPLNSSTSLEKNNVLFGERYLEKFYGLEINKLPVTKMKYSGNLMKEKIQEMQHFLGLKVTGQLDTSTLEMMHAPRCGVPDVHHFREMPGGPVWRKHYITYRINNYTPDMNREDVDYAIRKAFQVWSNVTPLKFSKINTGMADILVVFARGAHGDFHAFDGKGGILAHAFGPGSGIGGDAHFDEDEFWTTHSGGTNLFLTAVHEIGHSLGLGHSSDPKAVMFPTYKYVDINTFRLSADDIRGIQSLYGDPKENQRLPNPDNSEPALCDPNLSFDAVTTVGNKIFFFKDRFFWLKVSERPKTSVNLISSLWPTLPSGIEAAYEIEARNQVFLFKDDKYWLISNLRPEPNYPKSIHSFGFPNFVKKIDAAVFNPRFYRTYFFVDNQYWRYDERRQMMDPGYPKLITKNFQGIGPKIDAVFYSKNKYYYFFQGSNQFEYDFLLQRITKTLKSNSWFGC

Ki [1]: 29.5 nM
Ki (Neutrophil collagenase): 3.01 nM
inhibition [2]: 3%
Ki [3]: 61 nM
Compound: CN1CC2(CC2)C[C@H](C(=O)NO)[C@H]1C(=O)N1CCN(c2ccc(C(F)(F)F)cn2)CC1
